One assay concerns the target Cholinesterase (Homo sapiens, UniProt P06276). As to the kind of experiment: Inhibition of human plasma BuChE activity. It is filed as cell-free. In a few lines:
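Modified Ellman assay with purified human serum BuChE (0.05 U) in 0.005% gelatin, buffered DTNB pH 8.0. Inhibitor in 50% aqueous acetonitrile (1.67% v/v final), 1:10 serial dilutions. Butyrylthiocholine 3 × 10^-5 to 1.6 × 10^-4 M. A412 read every 5 s for 1 min at 23 °C, at least triplicate. Ki from slope replot of Lineweaver–Burk lines (no inhibitor, two inhibitor levels).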

The target in assay [1] is Acetylcholinesterase (Homo sapiens) (UniProt P22303). As to the kind of experiment: Inhibition of recombinant human AChE activity. In a few lines: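 Ellman-type assay with recombinant human AChE (0.03 U) in 0.005% gelatin and buffered DTNB pH 8.0. Inhibitor in 50% aqueous acetonitrile, tested as 1:10 serial dilutions. Acetylthiocholine 3 × 10^-5 to 1.6 × 10^-4 M. Absorbance at 412 nm every 5 s over 1 min, 23 °C, generally triplicate and averaged. Lineweaver–Burk plots with and without inhibitor.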

Active and inactive are the calls of the source. The rule behind the calls is not given here.

Consider 25 molecules from ChEMBL document CHEMBL1149693, “Selective reversible inhibition of human butyrylcholinesterase by aryl amide derivatives of phenothiazine” (Bioorg Med Chem, 2007).

Sequence of Acetylcholinesterase (Homo sapiens) (P22303 whole entry): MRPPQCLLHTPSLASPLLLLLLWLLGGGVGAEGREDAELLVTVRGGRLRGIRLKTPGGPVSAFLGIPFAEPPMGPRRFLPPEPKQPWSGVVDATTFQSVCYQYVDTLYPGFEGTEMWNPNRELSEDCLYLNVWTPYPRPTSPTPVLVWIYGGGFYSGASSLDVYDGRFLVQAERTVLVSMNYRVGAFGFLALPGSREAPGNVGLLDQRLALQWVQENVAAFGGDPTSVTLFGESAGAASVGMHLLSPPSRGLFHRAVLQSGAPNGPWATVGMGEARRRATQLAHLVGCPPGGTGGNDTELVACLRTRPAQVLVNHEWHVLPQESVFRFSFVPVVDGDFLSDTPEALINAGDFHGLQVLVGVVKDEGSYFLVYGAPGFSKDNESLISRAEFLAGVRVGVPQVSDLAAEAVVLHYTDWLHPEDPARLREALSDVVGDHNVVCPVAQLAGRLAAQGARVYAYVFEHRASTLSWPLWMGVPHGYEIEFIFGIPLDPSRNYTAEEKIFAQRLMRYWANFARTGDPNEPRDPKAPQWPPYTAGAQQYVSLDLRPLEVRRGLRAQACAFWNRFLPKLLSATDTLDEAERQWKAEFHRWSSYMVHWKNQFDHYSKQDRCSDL
Sequence of Cholinesterase (P06276 whole entry): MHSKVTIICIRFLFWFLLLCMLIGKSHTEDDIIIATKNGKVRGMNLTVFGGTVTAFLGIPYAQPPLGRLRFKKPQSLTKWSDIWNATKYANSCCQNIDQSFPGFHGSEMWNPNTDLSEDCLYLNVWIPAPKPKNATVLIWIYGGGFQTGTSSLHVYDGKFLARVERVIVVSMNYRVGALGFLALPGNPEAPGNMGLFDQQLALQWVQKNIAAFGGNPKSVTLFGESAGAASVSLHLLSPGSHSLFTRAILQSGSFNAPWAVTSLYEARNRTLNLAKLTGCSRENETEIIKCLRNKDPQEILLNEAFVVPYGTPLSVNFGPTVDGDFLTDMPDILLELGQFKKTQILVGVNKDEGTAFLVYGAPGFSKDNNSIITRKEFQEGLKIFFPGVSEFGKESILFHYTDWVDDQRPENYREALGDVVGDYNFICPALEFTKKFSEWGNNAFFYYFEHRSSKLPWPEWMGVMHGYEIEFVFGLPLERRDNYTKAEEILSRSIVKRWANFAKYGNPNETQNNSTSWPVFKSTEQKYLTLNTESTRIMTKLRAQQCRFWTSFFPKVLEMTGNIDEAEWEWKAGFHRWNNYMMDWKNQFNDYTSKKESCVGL

What is called Ki is the dissociation constant of the complex between target and ligand, obtained from inhibition or displacement. A higher Ki goes with weaker binding. The molecule `O=C(Cc1cccc2ccccc12)N1c2ccccc2Sc2ccccc21` displayed an inhibition constant Ki at Cholinesterase of 90 nM. Also, the result in assay [1] was inactive. Molecule `CC(CC(=O)N1c2ccccc2Sc2ccccc21)c1ccccc1` (stereo not drawn) showed a Ki on Cholinesterase of 1700 nM. Moreover, the outcome in assay [1] was inactive.

As for `O=C(c1ccc([N+](=O)[O-])cc1)N1c2ccccc2Sc2ccccc21`, the Ki at Cholinesterase came out at 820 nM. For the same molecule, the result in assay [1] was inactive. With `CC(=O)Oc1ccc(C(=O)N2c3ccccc3Sc3ccccc32)cc1`, at Cholinesterase, the affinity, expressed as Ki, was 23000 nM. In assay [1], the outcome was inactive. In turn, `CCC(C(=O)N1c2ccccc2Sc2ccccc21)c1ccccc1` (stereo not drawn) yielded a Ki at Cholinesterase of 400 nM. Also, the result in assay [1] was inactive. Molecule `CC(C(=O)N1c2ccccc2Sc2ccccc21)c1ccccc1` (stereo not drawn) came in with a Ki on Cholinesterase of 560 nM. In addition, the outcome in assay [1] was inactive.

Consider `O=C(c1cccc2ccccc12)N1c2ccccc2Sc2ccccc21`, for which the inhibitory constant (Ki) on Cholinesterase was found to be 88 nM. Besides, the result in assay [1] was inactive. `O=C(c1ccc2ccccc2c1)N1c2ccccc2Sc2ccccc21` showed a Ki at Cholinesterase of 470 nM. For the same molecule, the outcome in assay [1] was inactive.

In the case of `O=C(C(=O)N1c2ccccc2Sc2ccccc21)N1c2ccccc2Sc2ccccc21`, the affinity at Cholinesterase, expressed as Ki, was 220 nM. Besides, the outcome in assay [1] was inactive. `O=C(c1c2ccccc2cc2ccccc12)N1c2ccccc2Sc2ccccc21`: affinity at Cholinesterase was put at a Ki of 3.5 nM. In addition, in assay [1], the result was inactive. For the molecule `CC(C)(C)c1ccc(C(=O)N2c3ccccc3Sc3ccccc32)cc1`, the result in assay [1] was inactive. With `O=C(c1ccccc1)N1c2ccccc2Sc2ccccc21`, the affinity on Cholinesterase, expressed as Ki, was 5800 nM. In assay [1], the outcome was inactive.

For `O=C(c1ccc(-c2ccccc2)cc1)N1c2ccccc2Sc2ccccc21`, in assay [1], the outcome was inactive.

As for `O=C(Cc1ccccc1)N1c2ccccc2Sc2ccccc21`, on Cholinesterase, the Ki is 610 nM. Also, the outcome in assay [1] was inactive.

Consider `Cc1ccccc1C(=O)N1c2ccccc2Sc2ccccc21`, for which the inhibitory constant (Ki) on Cholinesterase is 3100 nM. Further, the result in assay [1] was inactive.

For `Cc1cccc(C(=O)N2c3ccccc3Sc3ccccc32)c1`, the affinity on Cholinesterase, expressed as Ki, was 1900 nM. Further, the outcome in assay [1] was inactive. On to `O=C(/C=C/c1ccccc1)N1c2ccccc2Sc2ccccc21`, for which the Ki on Cholinesterase is 2700 nM. In addition, the result in assay [1] was inactive.

Take `O=C(c1cccc(Br)c1)N1c2ccccc2Sc2ccccc21`: the Ki on Cholinesterase amounted to 600 nM. Besides, the result in assay [1] was inactive.

The molecule `Cc1ccc(C(=O)N2c3ccccc3Sc3ccccc32)cc1` gave a Ki at Cholinesterase of 2500 nM. Also, the outcome in assay [1] was inactive. At Cholinesterase, `O=C(Cc1ccc2ccccc2c1)N1c2ccccc2Sc2ccccc21` returned a Ki of 28 nM. Further, in assay [1], the result was inactive. `O=C(Cc1ccc(-c2ccccc2)cc1)N1c2ccccc2Sc2ccccc21` gave a Ki on Cholinesterase of 1700 nM. In addition, in assay [1], the outcome was inactive. In the case of `O=C(c1ccc(Br)cc1)N1c2ccccc2Sc2ccccc21`, on Cholinesterase, the affinity, expressed as Ki, was 1300 nM. In assay [1], the result was inactive.

`COc1ccc(C(=O)N2c3ccccc3Sc3ccccc32)cc1` gave a Ki on Cholinesterase of 1500 nM. Moreover, the outcome in assay [1] was inactive. The matching figures for `O=C(CCCc1ccccc1)N1c2ccccc2Sc2ccccc21`: 220 nM and “inactive”. The matching figures for `O=C(CCc1ccccc1)N1c2ccccc2Sc2ccccc21`: 6200 nM and “inactive”.
